Xi reactivation: reactivates the inactive X chromosome in mouse fibroblasts; XiGFP mouse fibroblasts, % GFP-positive cells imaging, 3 d; cells co-treated with 5-aza-dC sensitizer; scaled so ellipticine positive control = 100%; activation, % at 7.58 µM; 360,000 tested, 0.055% active; AID 743238;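 active means mean normalized replicate activation at least 10% and every replicate at or above 10%; inconclusive means only one of the two criteria met; inactive means mean below 10% and not all replicates reach 10%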
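Material: XiGFP fibroblasts, SV40-immortalized; Buffer or medium: DMEM containing 5-aza-dC; Compound dosing: single point; Times: 3 days compound exposure.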
PAX8 reporter: inhibitors of PAX8 transcriptional activity in RMG-I cells; 360,000 tested, 1.2% active; inhibition, % at 12.6 µM; RMG-I TPO-luciferase reporter, SteadyGlo, 24 h;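 active means mean replicate inhibition at least 60% with every replicate also reaching 60%; inconclusive means only one of the two criteria is met; inactive means mean below 60% and not all replicates reaching 60%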;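 further: luciferase light reporting Pax8 driven TPO promoter activity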
PGC1a acetyl inh: modulators of PGC1a acetylation. inhibition, % at 15.6 µM. U2OS PGC1a acetylation, AlphaScreen anti-acetyl-lysine; with virally co-expressed GCN5 acetyltransferase. 350,000 tested, 0.17% active;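 active means every replicate shows inhibition of at least 40%; inconclusive means mean inhibition at least 40% but some replicate below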
AF4-AF9 inh: inhibitors of human MLL-AF4/AF9 interaction; AlphaScreen, biotin-AF4 peptide binding to FLAG-AF9; inhibition, % at 10 µM; 350,000 tested, 0.47% active;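 active means every replicate reaching a set inhibition limit, whatever the replicate mean, cut at about 25% in these data; inconclusive means mean inhibition reaches that limit but some replicates miss it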
Target sequence (P42568 whole entry, looked up): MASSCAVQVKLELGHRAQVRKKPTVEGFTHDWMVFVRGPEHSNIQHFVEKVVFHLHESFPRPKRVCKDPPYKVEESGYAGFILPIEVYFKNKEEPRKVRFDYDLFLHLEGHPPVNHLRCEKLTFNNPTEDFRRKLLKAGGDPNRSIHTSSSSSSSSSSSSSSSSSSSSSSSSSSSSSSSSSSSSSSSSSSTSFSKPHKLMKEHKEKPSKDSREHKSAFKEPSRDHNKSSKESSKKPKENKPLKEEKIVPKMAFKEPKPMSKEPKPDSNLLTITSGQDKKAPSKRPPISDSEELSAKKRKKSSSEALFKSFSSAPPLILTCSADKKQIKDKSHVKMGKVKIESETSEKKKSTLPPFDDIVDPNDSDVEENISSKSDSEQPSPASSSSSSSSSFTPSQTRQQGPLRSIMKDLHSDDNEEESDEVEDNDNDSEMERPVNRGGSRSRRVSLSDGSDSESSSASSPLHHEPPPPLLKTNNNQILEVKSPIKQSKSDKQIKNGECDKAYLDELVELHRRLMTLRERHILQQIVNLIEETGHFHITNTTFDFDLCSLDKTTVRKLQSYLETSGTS
EWS-Fli inh: inhibitors of EWS/Fli oncoprotein transcriptional activity | inhibition, % at 12.6 µM | A673 NR0B1-luciferase reporter, viability-normalised | 350,000 tested, 0.67% active;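 active means mean inhibition of at least 50% after viability correction, with every replicate also passing that limit; inconclusive means mean reaches 50% but only one of two replicates passes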;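 further: firefly luciferase signal divided by Alamar Blue viability fluorescence both relative to DMSO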
INS-1E GSIS act: primary screen for activators of insulin secretion dependent on glucose, INS-1E cells, GLuc reporter luminescence | INS-1E GLuc reporter insulin secretion, 2-3 h | activation, % at 16.6 µM | 370,000 tested, 0.61% active | AID 743287;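 active means lowest replicate activation of at least 40%, so every replicate reaches that level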
Numbers stand for hits; . = inactive; ? = inconclusive; / = no result given. Sampled rows, rich in hits. Any-hit rate of the full collection: about 2.1%.

SMILES	Xi reactivation	PAX8 reporter	PGC1a acetyl inh	AF4-AF9 inh	EWS-Fli inh	INS-1E GSIS act
OC[C@H]1O[C@H](OCCc2ccc(O)cc2)[C@H](O)[C@@H](O)[C@@H]1O	.	.	/	.	.	.
C[C@H]1CN([C@@H](C)CO)C(=O)Cc2cc(NC(=O)Nc3ccc(F)cc3)ccc2O[C@H]1CN(C)Cc1ccc(Cl)c(Cl)c1	.	110	.	.	.	.
COc1ccc(-c2cc3ccc(OC)cc3cn2)cc1	.	.	/	.	58	.
CC(=O)N(C)C[C@H]1Oc2cc(-c3ccccc3C)ccc2S(=O)(=O)N([C@H](C)CO)C[C@@H]1C	.	/	.	.	.	.
Fc1ccc(-c2csc3ncnc(N4CCc5ccccc5C4)c23)cc1	.	70	/	.	.	.
CCOc1ccc(-c2ccc(SC)nn2)cc1	.	75	/	.	79	.
Cc1cnc(NC(=O)c2ccc(OCC3CCCO3)cc2)s1 (centres undefined)	.	.	.	.	64	/
CC1CCCCN1CCNC(=O)Cn1nc(-c2ccccc2)ccc1=O (centres undefined)	/	/	.	.	.	.
C[C@@H]1CN([C@@H](C)CO)C(=O)Cc2cc(N(C)C)ccc2O[C@@H]1CN(C)Cc1ccc(Oc2ccccc2)cc1	.	?	.	38.0	.	.
COc1ccccc1OCC(=O)N1CCCCCC1	.	.	.	.	.	/
O=C1c2cccc3cccc(c23)C(=O)N1Cc1cccnc1	.	.	.	.	.	.
C[C@@H]1CC2=C(C(=O)OC(C)(C)O2)[C@H](c2ccc(Cl)cc2)O1	.	.	/	.	.	52
O=C(O)c1cccc(Nc2ccnc(Nc3cccc(C(=O)O)c3)n2)c1	.	.	/	.	63	.
Nc1nc2ccccc2n1C(=O)c1ccc(F)cc1	.	.	.	.	.	.
C[C@H]1CN([C@@H](C)CO)C(=O)c2cc(Br)cnc2O[C@@H]1CN(C)Cc1ccccn1	.	/	.	.	.	.
CS(=O)(=O)c1nc(S(=O)(=O)c2ccc(Cl)cc2)c(N2CCCCC2)s1	.	.	.	.	.	.
COC(=O)C1CCC(=O)N1C(c1ccc(OC)cc1)c1cc(OC)c(OC)c(OC)c1 (centres undefined)	.	75.5	.	.	.	.
CCC(=O)Nc1nnc(Sc2ccc(N(C)C)cc2)s1	/	/	.	/	/	50
C#CCN(C[C@@H]1[C@@H](OC(=O)Nc2cccs2)[C@@H](OC(=O)Nc2cccs2)Cn2c(=O)ccc(=O)n21)S(=O)(=O)c1ccc(C)cc1	.	113	?	.	?	.
CC1CCCCC1NC(=O)Cn1nc(-c2ccccc2)ccc1=O (centres undefined)	/	/	/	27	.	.
c1ccc(C[C@H]2CNCCN2CCCCC2CCCCC2)cc1	.	.	/	.	.	57
Nc1ccc(C(=O)O)c(O)c1	.	.	/	.	.	.
COc1ccc(-c2cnnn2-c2ccc(N)cc2)cc1OC	/	/	.	/	/	53
COc1ccc(S(=O)(=O)N2CC[C@@H]3[C@@H](CO)N(C)c4ccc(-c5ccc(F)cc5)cc4[C@@H]32)cc1	.	66	.	.	.	.
CO[C@@H]1CN(C)C(=O)c2ccc(NS(C)(=O)=O)cc2OC[C@@H](C)N(S(C)(=O)=O)C[C@H]1C	.	.	.	.	.	.
SMILES	Xi reactivation	PAX8 reporter	PGC1a acetyl inh	AF4-AF9 inh	EWS-Fli inh	INS-1E GSIS act
COc1cccc(S(=O)(=O)Nc2ccc3c(c2)C(=O)N(C)[C@@H]2CC[C@H](CC(=O)O)O[C@H]2CO3)c1	.	.	.	/	.	.
CC(O)CN(CC(C)O)c1ccc2c(c1)Cc1cc([N+](=O)[O-])ccc1-2 (centres undefined)	29.2	.	.	.	.	/
COc1ccc(NC(=O)CC2C(=O)N(c3ccccc3)C(=O)N2CCc2cccs2)cc1 (centres undefined)	.	68	/	.	.	.
CC(=O)Nc1ccc(Nc2nc(-c3sc(C)nc3C)cs2)cc1	.	.	.	.	.	.
CCOC(=O)c1ccccc1NC(=O)COC(=O)CCCOc1ccccc1	.	.	/	.	.	56
COc1ccc2[nH]c(=O)c(CN(CCO)C(=O)c3ccccc3F)cc2c1	/	/	/	/	/	66.5
